This is a sample that favours compounds with a hit; in the whole collection about 2.6% have one here.
Yeast growth inh = growth inhibitors of yeast BB579 in restrictive medium, primary screen, yeast lifespan-shortening project, S. cerevisiae; inhibition, % at 10 µM; OD615, 48 h; hit rate 0.51% among 140,000;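 active means inhibition above a set limit, 3 SD over the mean compound inhibition, cut at about 44% in these data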
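controls = amphotericin B 10 µg/mL, positive | assay system = DeaD yeast strain BB579 | schedule = 48 h compound exposure at 30 °C after 4 h preincubation | detection = OD615 turbidity measurement | medium = restrictive CSMM-D medium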
RAM inhibit = inhibitors of the yeast RAM network, primary screen, dse1pr::URA3 reporter, 5-FOA selection; S. cerevisiae dse1pr::URA3 reporter, 5-FOA growth OD615, 2 d; analog-sensitive cbk1-as2 kinase mutant strain; inhibition, % at 50 µM; hit rate 1.8% among 190,000; AID 868, 2007;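 active means inhibition above a set limit, 3 SD over mean compound inhibition, cut at about 8.4% in these data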;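 further: 0% = DMSO-only wells with no growth and 100% = 10 µM 1-NA-PP1 full growth; inhibition rescues growth on 5-FOA so higher OD means more RAM inhibition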
Yeast life ext = compounds extending yeast replicative lifespan, primary screen, S. cerevisiae, OD615 | hit rate 0.68% among 130,000 | inhibition of the nicotinamide effect, % at 10 µM | S. cerevisiae growth with nicotinamide; deaD strain in restrictive glucose medium;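 active means inhibition above a set limit, placed 3 SD over the median of all compounds, cut at about 26% in these data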;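 further: 0% = nicotinamide-treated wells and 100% = cells grown without nicotinamide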
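Assay system: DeaD-strain S. cerevisiae. Medium: CSMM-D glucose medium, restrictive. Reagent: nicotinamide, 1.5 mM, co-present with compound. Compound: 10 µM single point, 0.25% DMSO. Schedule: culture preincubation 4 h, compound exposure 48 h, both 30 °C. Detection: absorbance at 615 nm.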
RAM 5-FOA = 5-FOA growth of efflux-deficient control yeast, dose response, counter-screen for RAM network inhibitor project, S. cerevisiae, OD615 | 1,200 tested, under 10 active | S. cerevisiae efflux-deficient reporter strain, 5-FOA growth OD615, 2 days | max inhibition, % | shares compounds with RAM inhibit | AID 1305, 2008; call rule not given here;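 further: plate controls were vehicle for no effect and reference inhibitor for full effect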
* hit, by the source's call.

CCN1/C(=C/c2ccc3cc(C)cc(C)c3[n+]2CC)Sc2cc(C)ccc21 was read as RAM inhibit -1.
For O=C(OCC#CCSc1nnc(-c2ccc(Br)cc2)o1)c1cccs1 the results were Yeast growth inh -24, RAM inhibit 16*, Yeast life ext 8 and RAM 5-FOA 14.
Screening c1ccc2cc(Sc3ncnc4c3oc3ccccc34)ccc2c1 returned Yeast growth inh -29, RAM inhibit 13*, Yeast life ext -18 and RAM 5-FOA 4.
For C=CCNC(=S)N1CCN(CCN=CC2=C(O)CC(c3cccs3)CC2=O)CC1 (stereo not drawn) the results were Yeast growth inh -12, RAM inhibit 1 and Yeast life ext 9.
Screening CCN1CCN(C(c2ccccc2)c2nnnn2Cc2ccc3c(c2)OCO3)CC1 (stereo not drawn) returned RAM inhibit 1.
`COC(=O)CCCCCN1C(=O)NC(c2ccccc2)C(C(=O)OCc2ccccc2)=C1C` (stereo not drawn) gave Yeast growth inh -55, RAM inhibit 5 and Yeast life ext 7.
Screening N#C/C(=C\c1cn(CCOc2ccccc2)c2ccccc12)C(=O)NCC1CCCO1 (stereo not drawn) returned Yeast growth inh -47, RAM inhibit 16*, Yeast life ext -14 and RAM 5-FOA 3.
Screening O=C(CSc1ccc(Br)cc1)Nc1ccccc1Oc1ccccc1 returned Yeast growth inh -16, RAM inhibit 11*, Yeast life ext 2 and RAM 5-FOA 2.
`COc1ccc(CNC(=O)COC(=O)/C=C/c2cccc(Br)c2)cc1` gave RAM inhibit 3.
Screening O=C(NCc1ccccc1)C1CCN(S(=O)(=O)c2ccc(Cl)cc2)CC1 returned RAM inhibit 8.
`CC1=C(C#N)C(c2ccccc2)C2=C(N1)c1ccccc1C2=O` (stereo not drawn) gave Yeast growth inh -25, RAM inhibit 2 and Yeast life ext -5.
For COCCNc1nc(-c2cc(C)c(C)cc2C)cs1 the results were RAM inhibit 1.
`Cc1ccc(-c2[nH]nc(N)c2N=Nc2cccc(Cl)c2C)cc1` gave Yeast growth inh -41, RAM inhibit 5 and Yeast life ext -9.
`COc1ccccc1NC(=O)C(Sc1ccccc1)c1ccccc1` (stereo not drawn) gave Yeast growth inh -5, RAM inhibit 11*, Yeast life ext 1 and RAM 5-FOA 3.
`CC(=O)C1=C(C)N(Cc2ccccc2)C(=O)N[C@H]1c1cccc(C(F)(F)F)c1` gave Yeast growth inh -23, RAM inhibit -1 and Yeast life ext 3.
`Cc1ccccc1-n1nc(-c2cccnc2)cc1C(=O)NN` gave RAM inhibit 1.
For Cc1ccc(NC(=O)c2cc(S(=O)(=O)NCCC3=CCCCC3)ccc2F)cc1 the results were Yeast growth inh -42, RAM inhibit 16*, Yeast life ext -1 and RAM 5-FOA 4.
For COc1ccc(OC)c(-c2csc(NC(=O)CSc3ccccc3)n2)c1 the results were Yeast growth inh -26, RAM inhibit 11*, Yeast life ext 1 and RAM 5-FOA 4.
Screening Cn1cccc1/C=N/NC(=O)c1cccc(OC(F)(F)C(F)F)c1 returned Yeast growth inh -4, RAM inhibit 4 and Yeast life ext -4.
Screening O=C(NCc1ccccc1)C1=C[C@H](c2ccc(C(F)(F)F)cc2)C[C@H](OCc2ccc(CO)cc2)O1 returned RAM inhibit 12* and RAM 5-FOA 4.
For CC1(C)CC(=O)C2=C(C1)N(c1ccc(Cl)cc1)C(=O)C2(O)C(F)(F)F (stereo not drawn) the results were Yeast growth inh -6, RAM inhibit 0 and Yeast life ext 4.
`CCCCn1c(NCc2ccccc2NS(=O)(=O)c2ccc(C)cc2)nc2ccccc21` gave Yeast growth inh -24, RAM inhibit -2 and Yeast life ext -13.
Screening Cc1ccccc1OCC(=O)N(Cc1nc(-c2ccccc2)no1)C(C)C returned Yeast growth inh -39, RAM inhibit 6 and Yeast life ext -9.
`CCCCCCN(C(=O)CCCCCN1C(=O)NC(c2ccc(-c3ccccc3)cc2)C(C(=O)OCc2ccccc2)=C1C)C(C)C(=O)NCCCC` (stereo not drawn) gave Yeast growth inh -26, RAM inhibit 28*, Yeast life ext 19 and RAM 5-FOA 6.

High-throughput results (PubChem BioAssay)
